Results pooled from the literature.
Target: Dual specificity protein kinase CLK2 (CLK2, Homo sapiens, UniProt P49760)

Compound	observed	mode	technique	concentration	endpoint	value
Cn1c2c(Cl)c(Cl)ccc2c2cn[nH]c(=O)c21	thermal stability		DSF	10 µM	ΔTm	2 °C
CCCS(=O)(=O)Nc1ccc(F)c(C(=O)c2c[nH]c3ncc(-c4ccc(Cl)cc4)cc23)c1F	enzyme activity	inhibitor		1 µM	inhibition	< 10%
Cc1ccc(NC(=O)c2ccc(C)c(C(F)(F)F)c2)cc1C#Cc1nn(C2CCC(O)CC2)c2ncnc(N)c12 (stereo not drawn)	cell-free assay			10 µM	remaining signal	47%
CN1CC(Oc2cnc(C#N)cc2-c2ccn3nc(NC(=O)C4CC4)cc3c2)C1	enzyme activity	inhibitor		1 µM	inhibition	1%
COCCOc1nc(-c2ccc(Cl)nc2)nc2c1CN(C(=O)c1ncn3ccccc13)CC2	cell-free assay		competition with immobilised ligand	0.1 µM	remaining binding	100%
FC(F)(F)Oc1cccc(-c2cnc3ccc(-c4ccncc4)nn23)c1	enzyme activity	inhibitor	radiometric	1 µM	activity vs control	0.675%
Cn1c2c(c3ccc(Cl)c(Cl)c31)C(C#N)C1(CCCCC1)NC2=O (racemic)	thermal stability		DSF	10 µM	ΔTm	2.1 °C
COc1cc2ncnc(Nc3ccc(Oc4ccccc4)cc3C)c2cc1OC	enzyme activity	inhibitor		1 µM	inhibition	0%
O=S(=O)(NC1CCC(c2cc(F)ccc2F)(S(=O)(=O)c2ccc(Cl)cc2)CC1)C(F)(F)F (stereo not drawn)	cell-free assay		competition with immobilised ligand	1 µM	remaining binding	100%
O=C1Nc2ccc(Cl)cc2C1=Cc1cc(Cl)c(O)c(Cl)c1	cell-free assay			0.5 µM	remaining signal	95.5%
Cn1c2c(c3ccc(Cl)c(Cl)c31)C(C#N)C(C)(C)NC2=O (stereo not drawn)	thermal stability		DSF	10 µM	ΔTm	3.2 °C
Oc1cccc(-c2nc(N3CCOCC3)c3oc4ncccc4c3n2)c1	enzyme activity	inhibitor		10 µM	remaining activity	25%
CCCOc1ccc([C@H]2[C@H](C(=O)O)[C@@H](c3ccc4c(c3)OCO4)CN2CC(=O)Nc2c(CC)cccc2CC)cc1	cell-free assay		competition with immobilised ligand	1 µM	remaining binding	91%
Cc1ccc(NC(=O)c2ccc(CN3CCN(C)CC3)cc2)cc1Nc1nc(-c2cccnc2)cs1	cell-free assay			0.5 µM	remaining signal	86%
Cn1c2c(Cl)c(Cl)ccc2c2cc(N)[nH]c(=O)c21	thermal stability		DSF	10 µM	ΔTm	1.3 °C
Cc1cnc(NC2CCOCC2)nc1-n1cnc(C(=O)NC(CN)c2cc(F)cc(Cl)c2)c1 (stereo not drawn)	enzyme activity	inhibitor	radiometric	1 µM	remaining activity	78%
CC(C)(C)c1nc(-c2cccc(NS(=O)(=O)c3c(F)cccc3F)c2F)c(-c2ccnc(N)n2)s1	enzyme activity	inhibitor	radiometric	1 µM	remaining activity	98%
COc1cc(Nc2cnc(C#N)c(O[C@H](C)CN(C)C)n2)ncc1-c1cnn(C)c1	enzyme activity	inhibitor	radiometric	1 µM	remaining activity	95%

Compound	observed	mode	technique	concentration	endpoint	value
Nc1ncnc2occ(-c3ccc(NC(=O)Nc4cc(C(F)(F)F)ccc4F)cc3)c12	cell-free assay	inhibitor		20 µM	remaining signal	23%
CCC1(CC)NC(=O)c2c(c3ccc(Cl)c(Cl)c3n2C)C1C#N (stereo not drawn)	thermal stability		DSF	10 µM	ΔTm	1.3 °C
CCN(CC)c1ccc(C2=NNC(=O)CC2C)cc1[N+](=O)[O-] (stereo not drawn)	enzyme activity	inhibitor		10 µM	remaining activity	96%
CC(C)(O)[C@H]1CC[C@H](Nc2ccc3ncc(-c4cccc(C(F)(F)F)c4)n3n2)CC1	enzyme activity	inhibitor		1 µM	remaining activity	15.8%
COc1cc2ncnc(Nc3ccc(F)c(Cl)c3)c2cc1OCCCN1CCOCC1	cell-free assay			0.5 µM	remaining signal	94.8%
Nc1nc(Nc2ccc(S(N)(=O)=O)cc2)sc1C(=O)c1ccccc1[N+](=O)[O-]	enzyme activity	inhibitor		0.1 µM	inhibition	60 to 66%
CN([C@@H]1CCc2c(CC(=O)O)c3cc(S(C)(=O)=O)ccc3n2C1)S(=O)(=O)c1ccc(F)cc1	cell-free assay		competition with immobilised ligand	1 µM	remaining binding	100%
COc1cc(/C=C/C(=O)CC(=O)/C=C/c2ccc(O)c(OC)c2)ccc1O	enzyme activity	inhibitor		1 µM	activity vs control	48%
CN(C)C1CCN(CC#Cc2nn(C3CCCC3)c3nc(NCc4ccccc4)ncc23)C1 (stereo not drawn)	enzyme activity	inhibitor	FRET	1 µM	inhibition	11%
CCOCCn1cc(C(=O)Nc2ccc(-n3nc(-c4cccnc4)cc3C(F)(F)F)cn2)ccc1=O	cell-free assay		competition with immobilised ligand	1 µM	remaining binding	86%
O=C(CSc1nc2nccnc2c(=O)n1CCc1ccccc1)Nc1nccs1	enzyme activity	inhibitor		10 µM	inhibition	15%
c1ccc(CNc2nc(N3CCOc4ccccc43)nc3c2CCCC3)cc1	target engagement in cells	inhibitor	chemoproteomics	20 mM	inhibition	-5.9%
COc1ccc2c(O[C@@H]3C[C@H]4C(=O)N[C@]5(C(=O)O)CC5/C=C\CCCCC[C@H](NC(=O)OC5CCCC5)C(=O)N4C3)cc(-c3csc(NC(=O)C(C)C)n3)nc2c1C (stereo partly drawn)	cell-free assay		competition with immobilised ligand	1 µM	remaining binding	100%
N#CCCc1ccc2c(c1)-c1[nH]c3ccc([N+](=O)[O-])cc3c1CC(=O)N2	cell-free assay			0.5 µM	remaining signal	104%
O=C(NCc1ncc(C(F)(F)F)cc1Cl)c1ccc2c(c1)C1(CCS(=O)(=O)CC1)[C@@H](C1CC1)N2S(=O)(=O)c1ccc(F)cc1	cell-free assay		competition with immobilised ligand	1 µM	remaining binding	82%
Cc1sc(C(=O)NC2COC2)cc1-n1cc(NC(=O)Nc2c(F)cccc2Cl)cn1	enzyme activity	inhibitor		10 µM	remaining activity	100%
COc1cc(-c2cn(C3CCc4c(F)cccc4N(CC(F)(F)F)C3=O)nn2)ccc1-n1cnc(C)c1 (stereo not drawn)	cell-free assay		competition with immobilised ligand	1 µM	remaining binding	100%
Cn1cnc(Br)c1C1=CN(c2ncnc3[nH]cnc23)CCS1	enzyme activity	inhibitor	radiometric	50 nM	inhibition	46.1%
